≈ marks a conversion by molar mass, not a printed value.

The test system of assay [1] is E6SM. In words: Inhibition of Herpes simplex virus-1, KOS strain induced cytopathicity in E6SM cell line. To be noted: Homo sapiens. The assay is classed as functional, cell-based. An outline of the steps: (§1)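 Inhibition of virus-induced cytopathicity in confluent cell cultures in 96-well plates inoculated with 100 CCID50 of virus; 1 CCID50 is the virus dose infecting 50% of cultures. EC50 is based on reduction of cytopathicity.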
Background: Damage to the host cells serves as the signal in cytopathic effect assays.

The test system of another assay is HeLa. In words: In vitro cytotoxicity against human cervix carcinoma HeLa S3 cells. The assay is classed as functional. On the set-up: concentration or dose not given beside the values. In outline:
(§2)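 Cells were grown for 72 h at a constant compound concentration of 10 µM, then counted. Growth inhibition is given relative to cell counts in control cultures grown in medium without compound. Lines: mouse L1210 and L929, human HeLaS3 and CCRF-CEM.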

Assay [2] concerns Moloney murine sarcoma virus. In words: Inhibition of moloney sarcoma virus (MSV) induced cytopathicity in C3H/3T3 embryo fibroblast cells. It counts as functional, organism-based. An outline of the steps: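 C3H/3T3 murine embryo fibroblasts were seeded in 48-well plates and infected 24 h later with 80 focus-forming units of MSV. MSV stock was prepared from tumours in NMRI mice. Virus adsorbed for 10-120 min at 37 °C, then fresh medium with compound dilutions was added. Transformation was examined microscopically after 6 days.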

For assay [3], the system named is CCRF-CEM. The assay can be described thus: Inhibition of Human immunodeficiency virus (HIV)-2 ROD strain induced cytopathicity in CEM cell line. It counts as functional, cell-based. An outline of the steps: (§3)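 CEM cells were infected with 100 CCID50 per mL of HIV-1 (IIIB) or HIV-2 (ROD). Cells were seeded into wells containing dilutions of compound and incubated 4 days at 37 °C. CEM giant cell formation was then examined microscopically.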

Assay [4] relates to CCRF-CEM. The assay can be described thus: In vitro cytotoxicity against CCRF-CEM T lymphoblastoid cells. It counts as functional, Homo sapiens. Further details: concentration or dose not given beside the values. In outline:
as §2

For a further assay, the system named is L1210. The assay can be described thus: In vitro cytotoxicity against L1210 mouse leukemia cells. It counts as functional. On the set-up: concentration or dose not given beside the values. In outline:
as §2

Assay [5] relates to HEL. In words: Inhibition of Varicella-Zoster virus (VZV) OKA strain induced cytopathicity in HEL cell line. It counts as functional, cell-based. As to conditions: Homo sapiens. In outline:
as §1

In assay [6] the test system is E6SM. The assay can be described thus: Inhibition of thymidine kinase deficient Herpes simplex virus-1 VMW 1837 strain induced cytopathicity in E6SM cell line. The assay is classed as functional, cell-based. To be noted: Homo sapiens. An outline of the steps: as §1
For the next assay, the system named is Human alphaherpesvirus 3. In words: Inhibition of Thymidine kinase deficient (TK-) Varicella-Zoster virus (VZV) 07/1 strain induced cytopathicity n HEL cell line. The assay is classed as functional, organism-based. As to conditions: Human alphaherpesvirus 3, tk-07, HEL. In outline: as §1
For assay [7], the system named is HEL. The assay can be described thus: Inhibition of Varicella-Zoster virus (VZV) YS strain induced cytopathicity in HEL cell line. As to conditions: Homo sapiens. It counts as functional, cell-based. An outline of the steps: as §1
Assay [8] concerns HEL. In words: Inhibition of Thymidine kinase deficient (TK-) Varicella-Zoster virus (VZV) YS/R strain induced cytopathicity in HEL cell line. To be noted: Homo sapiens. The assay is classed as functional, cell-based. In outline: as §1
Assay [9] has as its system E6SM. In words: Inhibition of Herpes simplex virus-2 (G strain) induced cytopathicity in E6SM cell line. As to conditions: Homo sapiens. The assay is classed as functional, cell-based. An outline of the steps: as §1
The subject of the next assay is L929. In words: In vitro cytotoxicity against murine L929 cells. The assay is classed as functional, Mus musculus. Further details: concentration or dose not given beside the values. An outline of the steps:
as §2

The subject of assay [10] is CCRF-CEM. In words: Inhibition of Human immunodeficiency virus (HIV) -1 III B strain induced cytopathicity in CEM cell line. It counts as functional, cell-based. An outline of the steps:
as §3

A word on the EC50: it is the midpoint of the concentration-response curve. Consider `CN(C)c1cc(=O)n(CCOCP(=O)(O)O)c(N)n1`, for which the EC50 in the assay with E6SM [1] was more than 80 µg/mL; in assay [2] it was 105 µg/mL (≈ 359 µM); with CCRF-CEM [3] it was more than 100 µg/mL; in the assay with HEL [5] it was more than 50 µg/mL; in the assay on E6SM [6] it was more than 80 µg/mL; in the assay with Human alphaherpesvirus 3, more than 50 µg/mL. Also, the EC50 was more than 50 µg/mL in the assay with HEL [7], more than 50 µg/mL in the assay with HEL [8], more than 80 µg/mL in the assay with E6SM [9] and more than 100 µg/mL in the assay on CCRF-CEM [10]. Moreover, the Control with HeLa came out at 92%; in the assay on CCRF-CEM [4] it was 98%; in the assay with L1210, 90%; in the assay on L929, 99%.
On to `CSc1nc(N)cc(OCCOCP(=O)(O)O)n1`, for which the EC50 is more than 80 µg/mL with E6SM [1]; more than 40 µg/mL in assay [2]; 33 µg/mL (≈ 112 µM) in the assay with CCRF-CEM [3]; more than 50 µg/mL in the assay on HEL [5]; more than 80 µg/mL in the assay with E6SM [6]; more than 50 µg/mL with Human alphaherpesvirus 3. Further, the concentration for a half-maximal effect (EC50) was more than 50 µg/mL with HEL [7], more than 50 µg/mL in the assay on HEL [8], more than 80 µg/mL in the assay with E6SM [9] and 51 µg/mL (≈ 173 µM) in the assay with CCRF-CEM [10]. Besides, the Control came to 79% with HeLa, 87% with CCRF-CEM [4], 96% with L1210 and 92% in the assay with L929.
With `Nc1cc(=O)n(CCOCP(=O)(O)O)c(N)n1`, the EC50 in the assay on E6SM [1] was 240 µg/mL (≈ 908 µM); in assay [2], 2.92 µg/mL (≈ 11.1 µM); in the assay with CCRF-CEM [3], 25 µg/mL (≈ 94.6 µM); with HEL [5] it was 32 µg/mL (≈ 121 µM); with E6SM [6], more than 400 µg/mL; in the assay with Human alphaherpesvirus 3, more than 50 µg/mL. Further, the EC50 in the assay with HEL [7] is more than 50 µg/mL; in the assay on HEL [8], more than 50 µg/mL; in the assay with E6SM [9] it was more than 400 µg/mL; in the assay with CCRF-CEM [10] it was 80 µg/mL (≈ 303 µM). Moreover, the Control in the assay on HeLa is on record as 93%; in the assay on CCRF-CEM [4] it was 95%; in the assay with L1210 it was 76%; with L929 it was 96%.
Regarding `Nc1nc(O)cc(NC2CC2)n1`, the EC50 was more than 400 µg/mL with E6SM [1]; 133 µg/mL (≈ 800 µM) in assay [2]; more than 100 µg/mL in the assay with CCRF-CEM [3]; more than 50 µg/mL in the assay with HEL [5]; more than 400 µg/mL in the assay with E6SM [6]; more than 50 µg/mL in the assay on Human alphaherpesvirus 3. For the same molecule, the EC50 in the assay on HEL [7] was more than 50 µg/mL; in the assay with HEL [8], more than 50 µg/mL; in the assay on E6SM [9] it was more than 400 µg/mL; in the assay with CCRF-CEM [10], more than 100 µg/mL.
As to `CC(C)OP(=O)(COCCSc1cc(N)nc(N)n1)OC(C)C`, the EC50 with E6SM [1] is more than 400 µg/mL; in the assay with CCRF-CEM [3] it was 52 µg/mL (≈ 143 µM); with HEL [5], more than 50 µg/mL; in the assay with E6SM [6], more than 400 µg/mL; in the assay with Human alphaherpesvirus 3, more than 50 µg/mL; with HEL [7], more than 50 µg/mL. Further, the EC50 in the assay on HEL [8] was more than 50 µg/mL; in the assay with E6SM [9], more than 400 µg/mL; in the assay on CCRF-CEM [10], 47 µg/mL (≈ 129 µM).
On to `Nc1cc(O)ncn1`, for which the 50% effective concentration (EC50) with E6SM [1] is more than 400 µg/mL; with CCRF-CEM [3] it was more than 100 µg/mL; in the assay with HEL [5] it was more than 50 µg/mL; in the assay on E6SM [6], more than 400 µg/mL; in the assay on Human alphaherpesvirus 3, more than 50 µg/mL; in the assay with HEL [7] it was more than 50 µg/mL. For the same molecule, the results for the EC50 with HEL [8], in the assay on E6SM [9] and in the assay on CCRF-CEM [10] were more than 50 µg/mL, more than 400 µg/mL and more than 100 µg/mL, respectively.
Regarding `Nc1nc(NC2CC2)cc(=O)n1CCOCP(=O)(O)O`, the EC50 in the assay with E6SM [1] was more than 16 µg/mL; in the assay with CCRF-CEM [3] it was more than 100 µg/mL; in the assay with HEL [5] it was more than 50 µg/mL; in the assay with E6SM [6], more than 16 µg/mL; in the assay on Human alphaherpesvirus 3 it was more than 50 µg/mL; with HEL [7], more than 50 µg/mL. Further, the EC50 with HEL [8] is more than 50 µg/mL; in the assay on E6SM [9] it was more than 16 µg/mL; in the assay with CCRF-CEM [10], more than 100 µg/mL.
In the case of `Nc1nc(OCCOCP(=O)(O)O)cc(OCCOCP(=O)(O)O)n1`, the EC50 in the assay on E6SM [1] is 240 µg/mL (≈ 595 µM); in assay [2], 43 µg/mL (≈ 107 µM); in the assay with CCRF-CEM [3] it was 80 µg/mL (≈ 198 µM); in the assay on HEL [5] it was 50 µg/mL (≈ 124 µM); in the assay on E6SM [6], 240 µg/mL (≈ 595 µM); with Human alphaherpesvirus 3, more than 50 µg/mL. Moreover, the EC50 in the assay on HEL [7] was more than 50 µg/mL; with HEL [8] it was more than 50 µg/mL; in the assay with E6SM [9], more than 400 µg/mL; with CCRF-CEM [10], 57 µg/mL (≈ 141 µM). For the same molecule, the Control in the assay with HeLa was found to be 72%; in the assay on CCRF-CEM [4], 109%; in the assay on L1210, 77%; in the assay on L929, 56%.

Values taken from ChEMBL document CHEMBL1135936, “6-[2-(Phosphonomethoxy)alkoxy]pyrimidines with antiviral activity” (J Med Chem, 2002).
